Data published in paper PMC6044948 (ACS Omega, 2017).
≈ marks a conversion by molar mass, not a printed value.

Assays:
[1] = Solubility enhancement assay with WP6; assay type: physicochemical; details: for solubility at 3 h: NaD2PO4 buffer with WP6, pH 7.4; for solubility enhancement in the presence of WP6: versus intrinsic solubility
Outline: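 Excess solid test compound stirred 3 h at room temperature in NaD2PO4 (10 mM, pD 7.4) containing a known concentration of pillararene host. Undissolved drug removed by centrifugation. Supernatant drug quantified by 1H NMR integration against subsequently added 1,3,5-benzenetricarboxylic acid as internal reference. Each point in triplicate; phase solubility diagrams plotted; enhancement taken relative to intrinsic solubility.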

[2] = Intrinsic solubility of CPT/HCPT; assay type: physicochemical; details: PBS (CPT); NaD2PO4 buffer (HCPT), aqueous buffer, thermodynamic from solid
Outline: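 Excess solid stirred at room temperature, then undissolved material removed by centrifugation. In PBS: stirred 6 h; supernatant quantified by UV–vis against an absorbance standard curve. In NaD2PO4 (10 mM, pD 7.4): stirred 3 h; supernatant quantified by 1H NMR integration against a known concentration of 1,3,5-benzenetricarboxylic acid as internal reference.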

[3] = system: Hela cells; assay: In vitro cytotoxicity against cancer cells, CCK-8 assay; assay type: cell-based; details: Homo sapiens, 24 h
Outline: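 HeLa cells seeded at 4 × 10^3/well and cultured 12 h, then given fresh medium with free test compound, pillararene host alone, or host-loaded test compound for 24 h. Drug range 5 × 10–4–5 × 101 μM; host alone 5 × 10–3–5 × 102 μM. CCK-8 added for 3 h, OD read at 450 nm. Viability was set relative to a medium-only control (100%). IC50 is the concentration giving 50% viability. Mean ± SD, n = 6; Student's t test.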

| SMILES | solubility at 3 h [1] [µM] | solubility enhancement in the presence of WP6 [1] [times] | solubility [2] [µM] | IC50 [3] [nM] |
| --- | --- | --- | --- | --- |
| CC[C@@]1(O)C(=O)OCc2c1cc1n(c2=O)Cc2cc3ccccc3nc2-1 [CPT, 20-(S)-camptothecin] | > 1000 | 380 | 5 (≈ 1.74 µg/mL) | 800 |
| CC[C@@]1(O)C(=O)OCc2c1cc1n(c2=O)Cc2cc3cc(O)ccc3nc2-1 [HCPT, 10-hydroxycamptothecin] | > 1000 | 40 | 29 (≈ 10.6 µg/mL) | 1300 |
